Holding throughout (format): cell-based
For assay [1], the target named is Small conductance calcium-activated potassium channel protein 2 (Rattus norvegicus, UniProt P70604). The assay can be described thus: Potentiation of rat KCa2.2a expressed in HEK293 cells at -90 mV holding potential measured at 1 to 2 days by patch clamp electrophysiology. The procedure, abridged:
(§1)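 Inside-out patches from HEK293 cells transfected (calcium-phosphate) with channel cDNA plus CaM and GFP (7:4:2). Bath (mM): 140 KCl, 10 Hepes pH 7.2, 1 EGTA, 0.1 dibromo-BAPTA, 1 HEDTA, with Ca2+ added to set free Ca2+, verified against a fluorescence standard curve. Currents taken at –90 mV and normalized to the maximal-compound response. EC50 and Hill coefficient came from a concentration–response fit. Efficacy was the maximal-compound current relative to the current at 10 µM Ca2+.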

Assay [2] deals with Small conductance calcium-activated potassium channel protein 2 (Rattus norvegicus) (UniProt P70604). The assay is described as follows: Potentiation of rat KCa2.2a expressed in HEK293 cells at 0.01 to 100 uM with -90 mV holding potential measured at 1 to 2 days by patch clamp electrophysiology relative to calcium. To be noted: filed as positive allosteric modulator, dose 0.01-100 µM, time 1-2 day. The procedure, abridged:
as §1

Assay [3] has as its target Calcium-activated potassium channel subunit alpha-1 (Homo sapiens) (UniProt Q12791). The assay is described as follows: Potentiation of human KCa1.1 expressed in HEK293 cells at 100 uM with -90 mV holding potential measured at 1 to 2 days by patch clamp electrophysiology. Particulars: time 1-2 day.
In assay [4] the target is Small conductance calcium-activated potassium channel protein 1 (Homo sapiens) (UniProt Q92952). The assay can be described thus: Potentiation of human KCa2.1 expressed in HEK293 cells at 0.01 to 100 uM with -90 mV holding potential measured at 1 to 2 days by patch clamp electrophysiology relative to calcium. Particulars: dose 0.01-100 µM, time 1-2 day. The gist of the method:
as §1

The target of assay [5] is T1, Small conductance calcium-activated potassium channel protein 3 (Homo sapiens, UniProt Q9UGI6). The assay is described as follows: Potentiation of human KCa2.3 expressed in HEK293 cells at -90 mV holding potential measured at 1 to 2 days by patch clamp electrophysiology relative to calcium. The procedure, abridged:
as §1

Assay [6] has as its target Intermediate conductance calcium-activated potassium channel protein 4 (Homo sapiens) (UniProt O15554). The assay is described as follows: Potentiation of human KCa3.1 expressed in HEK293 cells at 0.01 to 100 uM with -90 mV holding potential measured at 1 to 2 days by patch clamp electrophysiology relative to calcium. Particulars: dose 0.01-100 µM, time 1-2 day. The procedure, abridged:
as §1

The subject of the next assay is N1E-115. The assay can be described thus: Inhibition of mouse Nav1.2 expressed in mouse N1E-115 cells at 100 uM with -90 mV holding potential measured by patch clamp electrophysiology.
Assay [7] has as its target T1, Small conductance calcium-activated potassium channel protein 3. The assay is described as follows: Potentiation of human KCa2.3 expressed in HEK293 cells at -90 mV holding potential measured at 1 to 2 days by patch clamp electrophysiology. The gist of the method:
as §1

Calls of active or inactive are those of the source. The rule behind the calls is not given here.

Small conductance calcium-activated potassium channel protein 2, sequence (P70604 whole entry): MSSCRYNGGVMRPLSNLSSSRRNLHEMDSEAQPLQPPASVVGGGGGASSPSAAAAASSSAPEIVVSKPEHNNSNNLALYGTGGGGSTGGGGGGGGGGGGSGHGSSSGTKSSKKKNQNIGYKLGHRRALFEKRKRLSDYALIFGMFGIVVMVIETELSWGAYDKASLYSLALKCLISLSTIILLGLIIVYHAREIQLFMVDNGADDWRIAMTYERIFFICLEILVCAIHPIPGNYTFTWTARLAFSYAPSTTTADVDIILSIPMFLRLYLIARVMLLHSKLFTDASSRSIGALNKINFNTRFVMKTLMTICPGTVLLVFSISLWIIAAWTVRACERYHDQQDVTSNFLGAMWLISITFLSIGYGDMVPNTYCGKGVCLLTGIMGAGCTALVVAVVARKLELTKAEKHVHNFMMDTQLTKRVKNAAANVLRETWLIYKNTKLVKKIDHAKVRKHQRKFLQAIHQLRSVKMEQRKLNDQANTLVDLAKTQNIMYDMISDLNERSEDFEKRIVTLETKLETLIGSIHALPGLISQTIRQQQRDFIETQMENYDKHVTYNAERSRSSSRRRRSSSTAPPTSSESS
Small conductance calcium-activated potassium channel protein 2 (Rattus norvegicus), sequence (P70604 whole entry): as above
Small conductance calcium-activated potassium channel protein 1 (Homo sapiens), sequence (Q92952 whole entry): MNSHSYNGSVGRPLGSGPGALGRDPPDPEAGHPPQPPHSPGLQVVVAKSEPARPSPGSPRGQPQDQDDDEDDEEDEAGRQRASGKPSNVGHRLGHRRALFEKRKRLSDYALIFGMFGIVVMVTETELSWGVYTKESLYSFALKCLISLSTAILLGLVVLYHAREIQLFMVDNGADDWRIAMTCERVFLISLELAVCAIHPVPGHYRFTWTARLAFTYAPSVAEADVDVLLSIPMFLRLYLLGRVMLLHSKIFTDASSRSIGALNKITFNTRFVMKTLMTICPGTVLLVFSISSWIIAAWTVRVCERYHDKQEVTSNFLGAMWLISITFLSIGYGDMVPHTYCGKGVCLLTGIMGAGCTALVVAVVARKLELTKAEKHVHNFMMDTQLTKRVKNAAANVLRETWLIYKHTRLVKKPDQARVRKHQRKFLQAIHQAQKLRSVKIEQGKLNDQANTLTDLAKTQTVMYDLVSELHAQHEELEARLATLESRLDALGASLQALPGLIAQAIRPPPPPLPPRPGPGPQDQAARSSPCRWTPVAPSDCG
Calcium-activated potassium channel subunit alpha-1 (Homo sapiens), sequence (Q12791 whole entry): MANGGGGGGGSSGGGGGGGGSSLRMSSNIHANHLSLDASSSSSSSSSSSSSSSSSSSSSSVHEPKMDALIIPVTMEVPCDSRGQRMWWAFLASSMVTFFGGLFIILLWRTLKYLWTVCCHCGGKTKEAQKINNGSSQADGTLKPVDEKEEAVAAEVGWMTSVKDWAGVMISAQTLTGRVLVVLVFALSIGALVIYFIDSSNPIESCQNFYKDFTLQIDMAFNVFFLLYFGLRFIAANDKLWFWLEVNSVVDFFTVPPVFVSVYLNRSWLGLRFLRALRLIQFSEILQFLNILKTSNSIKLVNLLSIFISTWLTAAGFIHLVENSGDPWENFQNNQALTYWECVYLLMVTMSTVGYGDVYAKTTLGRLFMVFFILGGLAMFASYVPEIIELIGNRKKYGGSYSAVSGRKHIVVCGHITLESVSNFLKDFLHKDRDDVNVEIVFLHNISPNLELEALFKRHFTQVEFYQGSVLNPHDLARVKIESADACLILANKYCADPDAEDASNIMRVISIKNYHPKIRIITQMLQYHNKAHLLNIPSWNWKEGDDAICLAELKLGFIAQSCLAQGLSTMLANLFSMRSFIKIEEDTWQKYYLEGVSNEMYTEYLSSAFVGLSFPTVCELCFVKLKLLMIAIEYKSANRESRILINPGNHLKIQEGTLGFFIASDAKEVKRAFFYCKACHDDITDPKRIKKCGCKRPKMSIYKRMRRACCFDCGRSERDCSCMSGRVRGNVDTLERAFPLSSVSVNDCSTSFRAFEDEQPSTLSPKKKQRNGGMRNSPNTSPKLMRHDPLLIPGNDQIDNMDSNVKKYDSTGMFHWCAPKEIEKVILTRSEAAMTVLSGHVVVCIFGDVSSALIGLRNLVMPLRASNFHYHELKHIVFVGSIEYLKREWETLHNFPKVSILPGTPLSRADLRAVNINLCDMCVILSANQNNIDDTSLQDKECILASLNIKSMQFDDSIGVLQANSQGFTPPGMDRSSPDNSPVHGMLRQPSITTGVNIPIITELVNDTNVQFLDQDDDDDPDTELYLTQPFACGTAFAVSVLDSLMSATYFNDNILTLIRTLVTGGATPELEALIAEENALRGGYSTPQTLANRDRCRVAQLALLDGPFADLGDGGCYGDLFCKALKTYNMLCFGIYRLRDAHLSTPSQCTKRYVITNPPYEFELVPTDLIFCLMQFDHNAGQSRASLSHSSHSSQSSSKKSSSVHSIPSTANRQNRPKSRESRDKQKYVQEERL
T1 sequence (Q9UGI6 whole entry): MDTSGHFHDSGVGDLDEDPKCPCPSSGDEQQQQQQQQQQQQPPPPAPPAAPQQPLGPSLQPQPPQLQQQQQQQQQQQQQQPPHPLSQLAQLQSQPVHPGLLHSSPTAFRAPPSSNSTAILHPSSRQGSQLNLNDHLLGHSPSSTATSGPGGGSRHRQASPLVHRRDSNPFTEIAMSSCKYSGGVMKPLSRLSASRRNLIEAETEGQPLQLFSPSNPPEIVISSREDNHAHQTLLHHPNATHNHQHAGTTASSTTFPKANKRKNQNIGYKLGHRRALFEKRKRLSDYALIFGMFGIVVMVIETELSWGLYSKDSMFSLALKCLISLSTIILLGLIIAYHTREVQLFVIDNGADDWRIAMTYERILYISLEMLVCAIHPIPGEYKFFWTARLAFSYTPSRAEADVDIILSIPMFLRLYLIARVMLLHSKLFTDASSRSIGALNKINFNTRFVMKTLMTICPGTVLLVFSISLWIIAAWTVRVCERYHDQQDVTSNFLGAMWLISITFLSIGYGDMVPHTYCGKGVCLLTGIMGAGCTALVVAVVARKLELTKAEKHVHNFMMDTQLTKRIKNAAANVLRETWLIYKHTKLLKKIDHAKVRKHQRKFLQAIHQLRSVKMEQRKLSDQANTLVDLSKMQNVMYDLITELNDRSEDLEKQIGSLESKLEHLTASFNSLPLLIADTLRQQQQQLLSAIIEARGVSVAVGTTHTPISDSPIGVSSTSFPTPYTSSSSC
Intermediate conductance calcium-activated potassium channel protein 4 (Homo sapiens), sequence (O15554 whole entry): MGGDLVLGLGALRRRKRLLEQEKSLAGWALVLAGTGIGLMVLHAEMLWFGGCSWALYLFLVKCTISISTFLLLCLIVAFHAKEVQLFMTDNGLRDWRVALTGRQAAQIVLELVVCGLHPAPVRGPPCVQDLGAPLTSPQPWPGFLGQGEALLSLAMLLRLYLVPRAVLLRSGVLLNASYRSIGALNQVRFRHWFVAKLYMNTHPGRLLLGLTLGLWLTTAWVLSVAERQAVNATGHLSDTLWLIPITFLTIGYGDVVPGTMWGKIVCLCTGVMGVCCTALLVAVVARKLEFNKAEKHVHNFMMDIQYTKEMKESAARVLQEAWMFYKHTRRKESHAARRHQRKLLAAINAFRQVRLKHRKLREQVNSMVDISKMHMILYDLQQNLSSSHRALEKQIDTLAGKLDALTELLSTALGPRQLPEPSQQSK

Regarding `Cc1cc(N[C@H]2CC[C@@H](O)CC2)nc(-n2nc(C)cc2C)n1`, the EC50 in assay [1] is greater than 100 µM. Still for that read-out and setting: then `COc1cc2nc(Nc3cc(C)nc(-n4nc(C)cc4C)n3)[nH]c2cc1OC`, with greater than 100 µM; and `Cc1cc(Nc2ccc([N+](=O)[O-])cc2)nc(-n2nc(C)cc2C)n1`, with greater than 100 µM; and `Cc1cc(N[C@H]2CC[C@@H](N)CC2)nc(-n2nc(C)cc2C)n1`, with greater than 100 µM. Same read-out and setting: then `Cc1cc(Nc2ccc(C(F)(F)F)c(Cl)c2)nc(-n2nc(C)cc2C)n1`, with 3.27 µM; and `Cc1cc(Nc2ccc(S)cc2)nc(-n2nc(C)cc2C)n1`, with greater than 100 µM; and `Cc1cc(Nc2ccc(F)c(Cl)c2)nc(-c2coc(C)n2)n1`, with 3.59 µM.

Take `Cc1cc(C)n(-c2cc(Nc3cccc(Cl)c3)nc(N)n2)n1`: the EC50 in assay [1] is greater than 100 µM. On the same count and under the same terms, then `Cc1cc(N[C@@H](Cc2ccc(O)cc2)C(=O)O)nc(-n2nc(C)cc2C)n1`, with greater than 100 µM; and `Cc1cc(C)n(-c2cc(Nc3cc(F)ccc3Cl)nc(N)n2)n1`, with greater than 100 µM.

Regarding `Cc1cc(Nc2cc(C(=O)O)ccc2F)nc(-n2nc(C)cc2C)n1`, the concentration giving a half-maximal response (EC50) in assay [1] is greater than 30 µM. In the case of `Cc1cc(NC2CCCCC2)nc(-n2nc(C)cc2C)n1`, in assay [1], the EC50 came to 7.48 µM. Besides, the Emax in assay [2] is 85.6%. On to `Cc1cc(C)n(-c2cc(Nc3cc(F)ccc3F)nc(N)n2)n1`, for which the EC50 in assay [1] was greater than 100 µM. Same read-out and setting: then `Cc1cc(N[C@H]2CC[C@@H](CO)CC2)nc(-n2nc(C)cc2C)n1`, with greater than 100 µM; and `Cc1cc(N[C@@H](Cc2ccc(C#N)cc2)C(=O)O)nc(-n2nc(C)cc2C)n1`, with greater than 100 µM. For `Cc1cc(Nc2ccc(F)c(Cl)c2)nc(-n2nc(C)cc2C)n1`, the outcome in assay [3] was inactive. For the same compound, the EC50 was 0.99 µM in assay [1] and 0.19 µM in assay [5]. Moreover, the Emax in assay [2] was 90%; in assay [4], 0%; in assay [6] it was 28.3%. The same compound showed an inhibition in the assay on N1E-115 of 50%. As to `Cc1cc(Nc2cc(Cl)ccc2F)nc(-n2nc(C)cc2C)n1`, in assay [3], the outcome was inactive. In addition, the results for the EC50 in assay [1] and in assay [7] were 0.64 µM and 0.6 µM, respectively. In addition, the Emax in assay [2] is 90%; in assay [4], 0%; in assay [6], 2.02%. The inhibition in the assay on N1E-115 amounted to 50%. Take `Cc1cc(Nc2ccc(C(F)(F)F)cc2)nc(-n2nc(C)cc2C)n1`: the EC50 in assay [1] turned out to be 3.45 µM.

As for `Cc1cc(Nc2cc(Cl)ccc2F)nc(-c2coc(C)n2)n1`, the EC50 in assay [1] came out at 13.8 µM. The same measure, in the same setting: then `Cc1cc(C)n(-c2cc(Nc3ccc(Cl)cc3F)nc(N)n2)n1`, with greater than 100 µM; and `Cc1cc(Nc2cc(Cl)cc(C(F)(F)F)c2)nc(-n2nc(C)cc2C)n1`, with greater than 100 µM; and `Cc1cn(-c2nc(C)cc(Nc3ccc(F)c(Cl)c3)n2)cn1`, with 38.8 µM.

For the compound `Cc1cc(C)n(-c2cc(Nc3ccc(C(F)(F)F)c(Cl)c3)nc(N)n2)n1`, the EC50 in assay [1] was greater than 100 µM. On the same count and under the same terms, then `Cc1cc(N[C@@H](Cc2ccc(F)c(F)c2)C(=O)O)nc(-n2nc(C)cc2C)n1`, with greater than 100 µM.

As to `CO[C@H]1CC[C@@H](Nc2cc(C)nc(-n3nc(C)cc3C)n2)CC1`, the EC50 in assay [1] was 49.7 µM. Also, the maximal response (Emax) in assay [2] was determined as 94.6%. `Cc1cc(NCCc2ccc([N+](=O)[O-])cc2)nc(-n2nc(C)cc2C)n1`: in assay [1], the EC50 was greater than 100 µM. Same read-out and setting: the value for `Cc1cc(N[C@H]2CC[C@@H](F)CC2)nc(-n2nc(C)cc2C)n1` was greater than 100 µM. The same measure, in the same setting: the value for `Cc1cc(Nc2ccc(Cl)cc2F)nc(-n2nc(C)cc2C)n1` was 1.99 µM; that for `Cc1cn(-c2nc(C)cc(Nc3cc(Cl)ccc3F)n2)cn1` was 4.51 µM; that for `Cc1cc(Nc2cc(F)ccc2F)nc(-n2nc(C)cc2C)n1` was 1.89 µM. Still for that read-out and setting: then `Cc1cc(Nc2cc(F)ccc2Cl)nc(-n2nc(C)cc2C)n1`, with 2.97 µM. On to `Cc1cc(C)n(-c2cc(C)c(Nc3ccc(F)c(Cl)c3)nn2)n1`, for which the EC50 in assay [1] was 4.32 µM. The same measure, in the same setting: the value for `Cc1cc(C)n(-c2cc(Nc3ccc(F)c(Cl)c3)nc(N)n2)n1` was greater than 100 µM; that for `Cc1cc(Nc2cccc(F)c2F)nc(-n2nc(C)cc2C)n1` was 5.03 µM; that for `Cc1cc(C)n(-c2cc(Nc3cc(Cl)ccc3F)nc(N)n2)n1` was greater than 100 µM. Still for that read-out and setting: then `Cc1cc(N[C@H]2CC[C@@H]([N+](=O)[O-])CC2)nc(-n2nc(C)cc2C)n1`, with greater than 100 µM. Still for that read-out and setting: the value for `Cc1cc(C)n(-c2nc(N)cc(Nc3ccc(F)c(Cl)c3)n2)n1` was 6.59 µM.

Values taken from ChEMBL document CHEMBL5038638, “Structure-Activity Relationship Study of Subtype-Selective Positive Modulators of KCa2 Channels” (J Med Chem, 2022).
